Published values collected from several papers.
Protocols differ between the studies behind these lines.
HTR5A: 5-hydroxytryptamine receptor 5A (HTR5A, Homo sapiens, UniProt P47898)
DRD4: D(4) dopamine receptor (DRD4, Homo sapiens, UniProt P21917)
PIK3CD: Phosphatidylinositol 4,5-bisphosphate 3-kinase catalytic subunit delta isoform (PIK3CD, Homo sapiens, UniProt O00329)

Compound	target	assay	conditions	endpoint	result
Nc1nc2c(ncn2[C@@H]2O[C@H](COP(=O)(O)OP(=O)(O)O)[C@@H](OP(=O)(O)OP(=O)(O)O)[C@H]2O)c(=O)[nH]1	cmk (Escherichia coli, UniProt P0A6I0)	binding, ITC		Kd	79000 nM
CCn1c(-c2nc3ccc(C(=O)N4CCCC(N)C4)cc3n2C)cc2ccccc21 (stereo not shown)	Nuclear receptor subfamily 1 group I member 2 (NR1I2, Homo sapiens, UniProt O75469)	reporter gene, agonist, luciferase		EC50	> 50100 nM
CS(=O)(=O)C1(CNCc2cccc3cccnc23)CC1	HTR5A	ligand displacement, radioligand		Ki	41.7 nM
CCN(CC)c1ccc(C2Nc3ccc(C(=O)c4ccccc4)cc3NC3=C2C(=O)CC(C)(C)C3)cc1 (stereo not shown)	HTR5A	cell-free assay, radioligand		Ki	7960 nM
CCCCCCCNCCCc1ccc([N+](=O)[O-])cc1	DRD4	ligand displacement, radioligand		Ki	240 nM
Oc1cccc(CCC2=NCCN2Cc2ccccc2)c1	DRD4	ligand displacement, radioligand		Ki	> 10000 nM
CC[C@@H]1C(=O)OC[C@@H]1Cc1cncn1C	Cytochrome P450 2E1 (CYP2E1, Homo sapiens, UniProt P05181)	enzyme activity, inhibitor	10 min, pH 6.8	Ki	765000 nM
CC1=C(O)C(=O)OC1C (stereo not shown)	OR8D1 (Homo sapiens, UniProt Q8WZ84, R293A)	cAMP, agonist, luciferase		EC50	13500 nM
CS(=O)(=O)C1(CNCc2ccc(Br)c3cccnc23)CC1	HTR5A	ligand displacement, radioligand		Ki	178 nM
COc1ccc2c(c1)C(=O)N(CCN1CCN(c3ccccc3OC)CC1)C2	DRD4	ligand displacement, radioligand		Ki	191 nM
COc1ccc(F)cc1C(=O)NCc1ccc(-c2nn([C@@H](C)C(F)(F)F)c(N)c2C(N)=O)cc1	Tyrosine-protein kinase BTK (BTK, Homo sapiens, UniProt Q06187, C481R)	phosphorylation in cells, inhibitor		IC50	12.6 nM
Cc1cnc(-c2ccc(-c3ccc(NC(=O)Nc4c(F)cc(F)cc4F)cc3F)c3c2C(=O)NC3)[nH]1	Mast/stem cell growth factor receptor Kit (KIT, Homo sapiens, UniProt P10721)	binding, competition with immobilised ligand		Kd	0.8 nM
COc1ccc(-c2nsc(NC(=O)[C@@H]3C[C@H]3C)c2C)cc1	Metabotropic glutamate receptor 8 (GRM8, Homo sapiens, UniProt O00222)	calcium signal, agonist		EC50	> 25000 nM
O=C1c2ccccc2CCN1CCCCN1CCN(c2cccc(Cl)c2Cl)CC1	HTR5A	ligand displacement, radioligand		Ki	773 nM
CCC(=O)N1CCC(C(=O)N(C)CC(=O)N2CCN(c3nc(-c4cnc(N)nc4C(F)F)nc(N4CCOCC4)n3)CC2)CC1	PIK3CD	binding, competition with immobilised ligand		Kd	4.9 nM
CCCCCCSC[C@H]1CN(Cc2c[nH]c3c(N)ncnc23)C[C@@H]1O	Aminodeoxyfutalosine nucleosidase (Helicobacter pylori, UniProt Q9ZMY2)	enzyme activity, inhibitor, absorbance	pH 7.4	Ki	0.085 nM
CC(C)=CCC/C(C)=C/CC/C(C)=C/CSc1ccccc1C(=O)O	Squalene synthase (Homo sapiens, UniProt P37268)	enzyme activity, inhibitor		Ki	370 nM
CCC(=O)N1CCC(C(=O)NCC(=O)N2CCN(c3nc(-c4cnc(N)nc4C(F)F)nc(N4CCOCC4)n3)CC2)CC1	PIK3CD	binding, competition with immobilised ligand		Kd	1.6 nM
CNc1nc2cc(OCCCCN3CCC(c4cccc(Cl)c4Cl)CC3)ccc2s1	HTR5A	ligand displacement, radioligand		Ki	810 nM
